# Molecular target: Potassium voltage-gated channel subfamily KQT member 2 (Mus musculus) (UniProt Q9Z351)
# Test: Ability to open cloned mKCNQ2 channel expressed in Xenopus laevis oocytes at 10 uM expressed as percent of compound-free control current at -40 mV
# Type: functional, cell-based
# Conditions: Oocyte
# How it was run: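 Two-electrode voltage clamp of Xenopus laevis oocytes injected with ~50 nL mKCNQ2 cRNA, kept at 17 °C in ND96 (mM: NaCl 90, KCl 1.0, CaCl2 1.0, MgCl2 1.0, HEPES 5.0, pH 7.5) with 5% horse serum and penicillin/streptomycin. Holding potential -90 mV, 10 mV steps from -80 to +40 mV. Current at -40 mV with 10 μM compound taken as % of compound-free control; mean ± SEM of ≥5 oocytes.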
# Chain of Potassium voltage-gated channel subfamily KQT member 2 (Mus musculus) (Q9Z351 whole entry): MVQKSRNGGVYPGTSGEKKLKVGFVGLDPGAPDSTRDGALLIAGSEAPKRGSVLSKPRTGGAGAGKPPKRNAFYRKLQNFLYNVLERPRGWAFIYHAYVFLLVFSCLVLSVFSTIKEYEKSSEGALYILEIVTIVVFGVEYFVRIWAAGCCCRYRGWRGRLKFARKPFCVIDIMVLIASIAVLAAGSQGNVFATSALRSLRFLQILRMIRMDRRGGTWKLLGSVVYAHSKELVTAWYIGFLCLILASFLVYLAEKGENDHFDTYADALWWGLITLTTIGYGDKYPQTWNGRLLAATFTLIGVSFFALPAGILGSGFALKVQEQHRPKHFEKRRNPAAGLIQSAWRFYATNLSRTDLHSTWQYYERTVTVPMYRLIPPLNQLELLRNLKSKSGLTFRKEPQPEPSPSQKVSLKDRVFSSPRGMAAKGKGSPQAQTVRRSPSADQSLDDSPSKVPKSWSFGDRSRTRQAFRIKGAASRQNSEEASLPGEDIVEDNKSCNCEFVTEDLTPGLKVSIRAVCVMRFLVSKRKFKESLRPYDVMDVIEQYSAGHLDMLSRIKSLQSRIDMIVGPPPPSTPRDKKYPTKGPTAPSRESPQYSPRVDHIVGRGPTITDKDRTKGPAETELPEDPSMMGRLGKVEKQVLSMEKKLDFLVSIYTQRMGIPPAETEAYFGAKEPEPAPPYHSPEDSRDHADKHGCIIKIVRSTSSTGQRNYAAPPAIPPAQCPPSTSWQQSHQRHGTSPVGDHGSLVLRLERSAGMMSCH
row,Compound,KCNQ2 current at -40 mV as percent of compound-free control [%]
1,C[C@H](NC/C=C/c1ccccc1)c1cccc(N2CCOCC2)c1,98
2,C[C@@H](c1cccc(N2CCOCC2)c1)N(C)C(=O)/C=C/c1ccccc1,72
3,C[C@H](NC(=O)CCc1ccccc1)c1cccc(N2CCOCC2)c1,105
4,CC1CN(c2cccc([C@H](C)NC(=O)/C=C/c3ccccc3)c2)CC(C)O1 (stereo partly specified),138
5,C[C@H](NC(=O)/C=C/c1ccccc1)c1cccc(N(C)C)c1,110
6,C[C@H](NC(=O)/C=C/c1ccccc1F)c1cccc(N2CCN(C)CC2)c1,107
7,O=C(/C=C/c1ccccc1)NCc1cccc(N2CCOCC2)c1,110
8,CC1CN(c2cccc([C@H](C)NC(=O)/C=C/c3ccccc3F)c2)CC(C)O1 (stereo partly specified),135
9,COc1ccc(N2CCOCC2)cc1[C@H](C)NC(=O)/C=C/c1ccccc1,98
10,CC1CN(c2cccc([C@H](C)NC(=O)/C=C/c3ccc(F)cc3)c2)CC(C)O1 (stereo partly specified),133
11,COc1ccc([C@H](C)NC(=O)/C=C/c2ccccc2)cc1N1CCOCC1,96
12,C[C@H](NC(=O)/C=C/c1ccccc1)c1cccc(N2CC3CC2CO3)c1 (stereo partly specified),104
13,CC1=C(C(=O)N[C@@H](C)c2cccc(N3CCOCC3)c2)Cc2ccccc21,101

# Next, values leading:
row,KCNQ2 current at -40 mV as percent of compound-free control [%],Compound
1,127,C[C@H](NC(=O)/C=C/c1cccc(F)c1)c1cccc(N2CCOCC2)c1
2,142,C[C@H](NC(=O)/C=C/c1ccc(F)cc1)c1ccc(F)c(N2CCOCC2)c1
3,99,COc1ccccc1/C=C/C(=O)N[C@@H](C)c1cccc(N2CCOCC2)c1
4,102,C[C@H](NC(=O)/C=C/c1cc(F)ccc1F)c1cccc(N2CCOCC2)c1
5,110,C[C@H](NC(=O)/C=C/c1ccccc1)c1cccc(N2CCCOCC2)c1
6,121,C[C@H](NC(=O)/C=C/c1ccccc1F)c1cccc(N2CCOCC2)c1
7,132,COc1cccc(/C=C/C(=O)N[C@@H](C)c2cccc(N3CCOCC3)c2)c1
8,140,COc1ccc(/C=C/C(=O)N[C@@H](C)c2cccc(N3CCOCC3)c2)cc1
9,124,C[C@H](NC(=O)/C=C/c1ccc(F)cc1F)c1cccc(N2CCOCC2)c1
10,88,C[C@H](NC(=O)/C=C/c1ccc(F)cc1)c1cccc(N2CCOCC2)c1
11,96,C[C@@H](NC(=O)/C=C/c1ccccc1)c1cccc(N2CCOCC2)c1
12,129,C[C@H](NC(=O)/C=C/c1ccccc1)c1ccc(F)c(N2CCOCC2)c1
13,163,C[C@H](NC(=O)/C=C/c1ccccc1)c1cccc(N2CCOCC2)c1
